Test results as given in ChEMBL document CHEMBL1123960, “Thyroid hormone analogues. Synthesis of 3'-substituted 3,5-diiodo-L-thyronines and quantitative structure-activity studies of in vitro and in vivo thyromimetic activities in rat liver and heart” (J Med Chem, 1988).
One block for each molecule: values may come before it. Activity calls are given as the source filed them. The rule behind the calls is not given here.

Legend:
[1] = molecular target: T1, Thyroid hormone receptor beta (Rattus norvegicus) (UniProt P18113); assay: Thyromimetic activity (induction of GPDH) in rat heart expressed as percentage of ratio of the ED50 for T3; F= Full agonist; format: functional, tissue-based; settings: filed as agonist
T1 sequence (whole entry): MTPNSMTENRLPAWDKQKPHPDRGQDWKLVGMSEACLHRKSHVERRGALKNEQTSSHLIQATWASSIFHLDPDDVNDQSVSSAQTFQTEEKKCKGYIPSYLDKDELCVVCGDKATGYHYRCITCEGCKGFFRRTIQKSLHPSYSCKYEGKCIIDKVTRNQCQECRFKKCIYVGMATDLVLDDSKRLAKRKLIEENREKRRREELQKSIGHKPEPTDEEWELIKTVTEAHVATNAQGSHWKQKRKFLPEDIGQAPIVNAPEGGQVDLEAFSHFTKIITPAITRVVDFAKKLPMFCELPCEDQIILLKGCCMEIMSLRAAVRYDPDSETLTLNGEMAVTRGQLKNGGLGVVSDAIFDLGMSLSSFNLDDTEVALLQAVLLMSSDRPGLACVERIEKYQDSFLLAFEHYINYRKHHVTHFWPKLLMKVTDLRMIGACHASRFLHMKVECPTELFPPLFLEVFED
Procedure, shortened: (§1)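 Hypothyroid rats received a single intramuscular injection in 0.15 M NaCl/0.01 M NaOH vehicle (1 mL/kg), up to 50 mg/kg. Mitochondrial GPDH activity was measured in the organ 48 h later. Dose-response curves were fitted to a hyperbola by nonlinear fitting to give ED50, and rel ED50 = (ED50 T3 / ED50 compound) × 100. Where the maximum was below T3's, the percent of maximal response at 50 mg/kg was calculated.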

[2] = molecular target: T1, Thyroid hormone receptor beta (Rattus norvegicus); assay: Thyromimetic activity (induction of GPDH) in rat liver expressed as percentage of ratio of the ED50 for T3; F= Full agonist; format: functional; settings: filed as agonist; procedure, shortened: as §1
[3] = pKa for compound was evaluated; format: physicochemical
Rattus norvegicus [4] = species: Rattus norvegicus; assay: Thyromimetic activity (induction of GPDH) in rat heart expressed as percentage of ratio of the ED50 for T3 to that of the test compound; Full agonist; format: functional, organism-based; settings: filed as agonist; procedure, shortened: as §1
Rattus norvegicus [5] = species: Rattus norvegicus; assay: Thyromimetic activity (induction of GPDH) in rat liver expressed as percentage of ratio of the ED50 for T3 to that of the test compound; I= Inactive; format: functional, organism-based; procedure, shortened: as §1
[6] = molecular target: T1, Thyroid hormone receptor beta (Rattus norvegicus); assay: Thyromimetic activity (induction of GPDH) in rat heart expressed as percentage of ratio of the ED50 for T3; I= Inactive; format: functional, tissue-based; procedure, shortened: as §1
Rattus norvegicus [7] = species: Rattus norvegicus; assay: Thyromimetic activity (induction of GPDH) in rat heart expressed as percentage of ratio of the ED50 for T3 to that of the test compound; LM= Low maximum response; format: functional, organism-based; settings: filed as partial agonist; procedure, shortened: as §1
Rattus norvegicus [8] = species: Rattus norvegicus; assay: Thyromimetic activity (induction of GPDH) in rat liver expressed as percentage of ratio of the ED50 for T3 to that of the test compound; Full agonist; format: functional, organism-based; settings: filed as agonist; procedure, shortened: as §1
Rattus norvegicus [9] = assay: Relative in vivo thyromimetic potency (GPDH induction) in rat heart, expressed as percent ratio of ED50 for T3 to that of compound; F= Full agonist; settings: filed as agonist

SMILES: NC(Cc1cc(I)c(Oc2ccc(O)c(CO)c2)c(I)c1)C(=O)O (stereo unspecified)
pKa [3]: 9.92

SMILES: CC(C)c1cc(Oc2c(I)cc(CC(N)C(=O)O)cc2I)ccc1O (stereo unspecified)
pKa [3]: 10.5

SMILES: CCC(=O)NCCc1cc(Oc2c(I)cc(CC(N)C(=O)O)cc2I)ccc1O (stereo unspecified)
Relative ED50 [6]: inactive

SMILES: NC(Cc1cc(I)c(Oc2ccc(O)c(CC3CCCCC3)c2)c(I)c1)C(=O)O (stereo unspecified)
Relative ED50 [1]: Agonist
Relative ED50 [2]: Agonist

SMILES: COCCCCc1cc(Oc2c(I)cc(CC(N)C(=O)O)cc2I)ccc1O (stereo unspecified)
Relative ED50 [1]: Agonist

SMILES: CC(=O)c1cc(Oc2c(I)cc(CC(N)C(=O)O)cc2I)ccc1O (stereo unspecified)
pKa [3]: 10.1

SMILES: CC(=O)NCCCc1cc(Oc2c(I)cc(CC(N)C(=O)O)cc2I)ccc1O (stereo unspecified)
Relative ED50 [6]: inactive

SMILES: NC(Cc1cc(I)c(Oc2ccc(O)c(Cl)c2)c(I)c1)C(=O)O (stereo unspecified)
pKa [3]: 8.56

SMILES: COCc1cc(Oc2c(I)cc(CC(N)C(=O)O)cc2I)ccc1O (stereo unspecified)
pKa [3]: 9.85
Relative ED50 [1]: Agonist

SMILES: NCCc1cc(Oc2c(I)cc(CC(N)C(=O)O)cc2I)ccc1O (stereo unspecified)
Relative ED50 [6]: inactive

SMILES: NC(Cc1cc(I)c(Oc2ccc(O)c(Br)c2)c(I)c1)C(=O)O (stereo unspecified)
pKa [3]: 8.45

SMILES: NC(Cc1cc(I)c(Oc2ccc(O)c(CCCCO)c2)c(I)c1)C(=O)O (stereo unspecified)
Relative ED50 (Rattus norvegicus [7]): Partial agonist

SMILES: CC(C)(C)c1cc(Oc2c(I)cc(CC(N)C(=O)O)cc2I)ccc1O (stereo unspecified)
pKa [3]: 10.6

SMILES: CCOCCCc1cc(Oc2c(I)cc(CC(N)C(=O)O)cc2I)ccc1O (stereo unspecified)
Relative ED50 [2]: Agonist

SMILES: NC(Cc1cc(I)c(Oc2ccc(O)c(C3CCCCC3)c2)c(I)c1)C(=O)O (stereo unspecified)
Relative ED50 [2]: Agonist

SMILES: CCC(=O)c1cc(Oc2c(I)cc(CC(N)C(=O)O)cc2I)ccc1O (stereo unspecified)
Relative ED50 (Rattus norvegicus [8]): Agonist

SMILES: NC(Cc1cc(I)c(Oc2ccc(O)c([N+](=O)[O-])c2)c(I)c1)C(=O)O (stereo unspecified)
pKa [3]: 7.23
Relative ED50 [1]: Agonist

SMILES: NC(Cc1cc(I)c(Oc2ccc(O)c(Cc3ccccc3)c2)c(I)c1)C(=O)O (stereo unspecified)
pKa [3]: 10.1

SMILES: NC(Cc1cc(I)c(Oc2ccc(O)c(C(=O)O)c2)c(I)c1)C(=O)O (stereo unspecified)
Relative ED50 (Rattus norvegicus [5]): inactive
Relative ED50 [6]: inactive

SMILES: CCCCOCc1cc(Oc2c(I)cc(CC(N)C(=O)O)cc2I)ccc1O (stereo unspecified)
Relative ED50 [1]: Agonist
Relative ED50 [2]: Agonist

SMILES: C=CCc1cc(Oc2c(I)cc(CC(N)C(=O)O)cc2I)ccc1O (stereo unspecified)
pKa [3]: 10.3

SMILES: NC(Cc1cc(I)c(Oc2ccc(O)c(F)c2)c(I)c1)C(=O)O (stereo unspecified)
pKa [3]: 8.73
Relative ED50 [2]: Agonist
Relative ED50 (Rattus norvegicus [9]): Agonist

SMILES: N[C@@H](Cc1cc(I)c(Oc2ccc(O)cc2)c(I)c1)C(=O)O
pKa [3]: 9.99

Continued, in another order:

Relative ED50 [1]: Agonist
Relative ED50 [2]: Agonist
SMILES: CCC(C)c1cc(Oc2c(I)cc(CC(N)C(=O)O)cc2I)ccc1O (stereo unspecified)

pKa [3]: 10
SMILES: NC(Cc1cc(I)c(Oc2ccc(O)c(-c3ccccc3)c2)c(I)c1)C(=O)O (stereo unspecified)

Relative ED50 [2]: Agonist
SMILES: CCCCSCc1cc(Oc2c(I)cc(CC(N)C(=O)O)cc2I)ccc1O (stereo unspecified)

pKa [3]: 8.37
SMILES: NC(Cc1cc(I)c(Oc2ccc(O)c(C=O)c2)c(I)c1)C(=O)O (stereo unspecified)
Relative ED50 (Rattus norvegicus [4]): Agonist

Relative ED50 [1]: Agonist
SMILES: CCCCc1cc(Oc2c(I)cc(CC(N)C(=O)O)cc2I)ccc1O (stereo unspecified)

Relative ED50 [6]: inactive
SMILES: CCCC(=O)NCc1cc(Oc2c(I)cc(CC(N)C(=O)O)cc2I)ccc1O (stereo unspecified)
Relative ED50 (Rattus norvegicus [5]): inactive

pKa [3]: 9.34
SMILES: NC(Cc1cc(I)c(Oc2ccc(O)c(O)c2)c(I)c1)C(=O)O (stereo unspecified)

pKa [3]: 8.51
SMILES: N[C@@H](Cc1cc(I)c(Oc2ccc(O)c(I)c2)c(I)c1)C(=O)O [LIOTHYRONINE]

Relative ED50 [1]: Agonist
Relative ED50 [2]: Agonist
SMILES: CC(C)Cc1cc(Oc2c(I)cc(CC(N)C(=O)O)cc2I)ccc1O (stereo unspecified)

Relative ED50 [6]: inactive
SMILES: NCc1cc(Oc2c(I)cc(CC(N)C(=O)O)cc2I)ccc1O (stereo unspecified)
Relative ED50 (Rattus norvegicus [5]): inactive

pKa [3]: 10.3
SMILES: Cc1cc(Oc2c(I)cc(CC(N)C(=O)O)cc2I)ccc1O (stereo unspecified)
